Values belong to the molecule of their own block, whether it stands above or below them.
Columns and labels:
Type in all cases: ADME, organism-based
Homo sapiens [1] = species: Homo sapiens; assay: (§1) Cmax in HIV infected patient assessed as carbovir-triphosphate level per million cells at 600 mg QD by HPLC/MS/MS analysis; parameters: dose 600 mg; details: in vivo
Summary of the method: (§2)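 Steady-state crossover in HIV-1-infected adults, oral abacavir 600 mg QD or 300 mg BID, fasted ≥10 h before and 2 h after dosing; blood drawn predose and 2–24 h postdose on days 1 and 11. PBMC isolated, counted in duplicate, lysed in ice-cold 70% methanol; CBV-TP measured by LC-MS/MS after anion exchange and alkaline phosphatase hydrolysis, converted to fmol/million cells; noncompartmental analysis.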

Homo sapiens [2] = species: Homo sapiens; assay: (§3) AUC (0 to 24 hrs) in HIV infected patient assessed as carbovir-triphosphate level per million cells at 600 mg QD by HPLC/MS/MS analysis; parameters: dose 600 mg, time < 24 hr; details: in vivo; summary of the method: as §2
Homo sapiens [3] = species: Homo sapiens; assay: (§4) AUC (0 to 24 hrs) in HIV infected patient assessed as carbovir-triphosphate level per million cells at 300 mg BID by HPLC/MS/MS analysis; parameters: time < 24 hr, dose 300 mg; details: in vivo; summary of the method: as §2
Homo sapiens [4] = species: Homo sapiens; assay: (§5) Cmax in HIV infected patient assessed as carbovir-triphosphate level per million cells at 300 mg BID by HPLC/MS/MS analysis; parameters: dose 300 mg; details: in vivo; summary of the method: as §2
Homo sapiens [5] = species: Homo sapiens; assay: as §4; parameters: dose 300 mg, time < 24 hr; details: in vivo; summary of the method: as §2
Homo sapiens [6] = species: Homo sapiens; assay: as §5; parameters: dose 300 mg; details: in vivo; summary of the method: as §2; remark: listed apart in the source
Homo sapiens [7] = assay: (§6) Drug level at end of dosing interval in HIV infected patient assessed as carbovir-triphosphate level per million cells at 300 mg BID by HPLC/MS/MS analysis; details: in vivo; summary of the method: as §2
Homo sapiens [8] = species: Homo sapiens; assay: AUC (0 to 24 hrs) in HIV infected male patient assessed as carbovir-triphosphate level per million cells at 600 mg QD by HPLC/MS/MS analysis; parameters: dose 600 mg, time < 24 hr; details: in vivo; summary of the method: as §2
Homo sapiens [9] = species: Homo sapiens; assay: as §1; parameters: dose 600 mg; details: in vivo; summary of the method: as §2; remark: listed apart in the source
Homo sapiens [10] = species: Homo sapiens; assay: AUC (0 to 24 hrs) in HIV infected female patient assessed as carbovir-triphosphate level per million cells at 300 mg BID by HPLC/MS/MS analysis; parameters: dose 300 mg, time < 24 hr; details: in vivo
Homo sapiens [11] = species: Homo sapiens; assay: as §5; parameters: dose 300 mg; details: in vivo; summary of the method: as §2; remark: listed apart in the source
Homo sapiens [12] = assay: as §6; details: in vivo; summary of the method: as §2; remark: listed apart in the source
Homo sapiens [13] = species: Homo sapiens; assay: as §3; parameters: dose 600 mg, time < 24 hr; details: in vivo; summary of the method: as §2; remark: listed apart in the source
Homo sapiens [14] = species: Homo sapiens; assay: as §1; parameters: dose 600 mg; details: in vivo; summary of the method: as §2; remark: listed apart in the source
Homo sapiens [15] = species: Homo sapiens; assay: Ratio of AUC in HIV infected male patient assessed as carbovir-triphosphate level per million cells to AUC in HIV infected male patient at 600 mg QD by HPLC/MS/MS analysis; details: in vivo
Summary of the method: (§7)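 Per-subject ratio of intracellular CBV-TP AUC0-24 (PBMC, fmol/million cells, LC-MS/MS) to plasma abacavir AUC0-24 (HPLC-MS/MS), both by noncompartmental analysis from serial samples over 24 h on days 1 and 11 of oral 600 mg QD or 300 mg BID dosing in fasted HIV-1-infected adults.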

Homo sapiens [16] = assay: (§8) Drug level at the end of dosing interval in HIV infected patient at 600 mg QD by HPLC/MS/MS analysis; details: in vivo
Summary of the method: (§9)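 Plasma abacavir at steady state in HIV-1-infected adults dosed orally 600 mg QD or 300 mg BID under fasting, serial samples predose to 24 h (plus 1 h) on days 1 and 11; validated HPLC-MS/MS, calibration 2.5–2,500 ng/ml; noncompartmental parameters from actual times, BID AUC0-24 taken as 2 × AUC0-τ.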

[17] = (§10) AUC (0 to 24 hrs) in HIV infected patient at 600 mg QD by HPLC/MS/MS analysis; parameters: dose 600 mg, time < 24 hr; details: human, plasma; summary of the method: as §9
Homo sapiens [18] = assay: (§11) Drug level at the end of dosing interval in HIV infected patient at 300 mg BID by HPLC/MS/MS analysis; details: in vivo; summary of the method: as §9
Homo sapiens [19] = species: Homo sapiens; assay: Ratio of AUC in HIV infected patient assessed as carbovir-triphosphate level per million cells to AUC in HIV infected patient at 600 mg QD by HPLC/MS/MS analysis; details: in vivo; summary of the method: as §7
Homo sapiens [20] = species: Homo sapiens; assay: Ratio of AUC in HIV infected patient assessed as assessed as carbovir-triphosphate level per million cells to AUC in HIV infected patient at 300 mg BID by HPLC/MS/MS analysis; details: in vivo; summary of the method: as §7
[21] = Cmax in HIV infected patient at 300 mg BID by HPLC/MS/MS analysis; parameters: dose 300 mg; details: human, in vivo; summary of the method: as §9
Homo sapiens [22] = assay: as §11; details: in vivo; summary of the method: as §9; remark: listed apart in the source
[23] = as §10; parameters: time < 24 hr, dose 600 mg; details: male, human, plasma; summary of the method: as §9
[24] = Cmax in HIV infected patient at 600 mg QD by HPLC/MS/MS analysis; parameters: dose 600 mg; details: human, in vivo; summary of the method: as §9
Homo sapiens [25] = assay: as §8; details: in vivo; summary of the method: as §9; remark: listed apart in the source
[26] = AUC (0 to 24 hrs) in HIV infected patient at 300 mg BID by HPLC/MS/MS analysis; parameters: time < 24 hr, dose 300 mg; details: human, plasma; summary of the method: as §9
Homo sapiens [27] = assay: as §11; details: in vivo; summary of the method: as §9; remark: listed apart in the source
Homo sapiens [28] = assay: as §8; details: in vivo; summary of the method: as §9; remark: listed apart in the source
Homo sapiens [29] = species: Homo sapiens; assay: Ratio of AUC in HIV infected male patient assessed as assessed as carbovir-triphosphate level per million cells to AUC in HIV infected male patient at 300 mg BID by HPLC/MS/MS analysis; details: in vivo; summary of the method: as §7
Homo sapiens [30] = species: Homo sapiens; assay: Ratio of AUC in HIV infected female patient assessed as assessed as carbovir-triphosphate level per million cells to AUC in HIV infected female patient at 300 mg BID by HPLC/MS/MS analysis; details: in vivo; summary of the method: as §7
Homo sapiens [31] = species: Homo sapiens; assay: Ratio of AUC in HIV infected female patient assessed as carbovir-triphosphate level per million cells to AUC in HIV infected female patient at 600 mg QD by HPLC/MS/MS analysis; details: in vivo; summary of the method: as §7

- Cmax (Homo sapiens [1]): 114 fmol/10^6 cells
- AUC (Homo sapiens [2]): 1051 h·fmol/million cells
- AUC (Homo sapiens [3]): 814 h·fmol/million cells
- Cmax (Homo sapiens [4]): 58.5 fmol/10^6 cells
- AUC (Homo sapiens [5]): 688 h·fmol/million cells
- Cmax (Homo sapiens [6]): 49.3 fmol/10^6 cells
- Ct (Homo sapiens [7]): 18.7 fmol/10^6 cells
- AUC (Homo sapiens [8]): 792 h·fmol/million cells
- Cmax (Homo sapiens [9]): 86.5 fmol/10^6 cells
- AUC (Homo sapiens [10]): 1138 h·fmol/million cells
- Cmax (Homo sapiens [11]): 82.5 fmol/10^6 cells
- Ct (Homo sapiens [12]): 37.2 fmol/10^6 cells
- AUC (Homo sapiens [13]): 1851 h·fmol/million cells
- Cmax (Homo sapiens [14]): 198 fmol/10^6 cells
- AUC (Homo sapiens [15]): 1051 fmol·h
Structure (SMILES): Nc1nc(=O)c2ncn([C@H]3C=C[C@@H](COP(=O)(O)OP(=O)(O)OP(=O)(O)O)C3)c2[nH]1 [CARBOVIR 5'-TRIPHOSPHATE, (-)-]

- Ct (Homo sapiens [16]): 0.009 µg/mL
- AUC at 24 h ([17]; female): 11700 ng·h/mL
- AUC at 24 h [17]: 8520 ng·h/mL
- Ct (Homo sapiens [18]): 0.018 µg/mL
- Ratio AUC (Homo sapiens [19]): 123
- Ratio AUC (Homo sapiens [20]): 103
- Cmax [21]: 1840 ng/mL
- Cmax ([21]; male): 1590 ng/mL
- Ct (Homo sapiens [22]): 0.015 µg/mL
- AUC at 24 h [23]: 7260 ng·h/mL
- Cmax ([24]; female): 4830 ng/mL
- Cmax [24]: 3850 ng/mL
- Cmax ([24]; male): 3430 ng/mL
- Ct (Homo sapiens [25]): 0.008 µg/mL
- AUC at 24 h ([26]; female): 10900 ng·h/mL
- AUC at 24 h [26]: 7900 ng·h/mL
- AUC at 24 h ([26]; male): 6740 ng·h/mL
- Ct (Homo sapiens [27]): 0.026 µg/mL
- Ct (Homo sapiens [28]): 0.009 µg/mL
- Ratio AUC (Homo sapiens [29]): 102
- Ratio AUC (Homo sapiens [30]): 105
- Ratio AUC (Homo sapiens [31]): 158
- Ratio AUC (Homo sapiens [15]): 109
Structure (SMILES): Nc1nc(NC2CC2)c2ncn([C@H]3C=C[C@@H](CO)C3)c2n1 [ABACAVIR]

From ChEMBL document CHEMBL1649148, “Steady-state pharmacokinetics of abacavir in plasma and intracellular carbovir triphosphate following administration of abacavir at 600 milligrams once daily and 300 milligrams twice daily in human immunodeficiency virus-infected subjects” (Antimicrob Agents Chemother, 2009)
